Where two headings read alike, the source gives them in different places.
Assays:
[1] = format: in vivo, human; details: for tmax, total methylprednisolone: median (minimum‐maximum)
In short: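 Oral methylprednisolone tablets were given to healthy in-clinic volunteers, with serial whole-blood sampling over 24 h after dosing on study days 1 and 4. Plasma total methylprednisolone was quantified by validated LC–MS/MS. The PK population comprised subjects with at least 4 consecutive quantifiable concentrations. Parameters were summarized descriptively.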

[2] = Plasma pharmacokinetics of free methylprednisolone after oral methylprednisolone; format: in vivo, human; details: oral 32 mg daily; for tmax, free methylprednisolone: median (minimum‐maximum)
[3] = Safety: adverse events, examinations, laboratory tests; format: in vivo, human; details: n = 16 subjects per study drug group
In short: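 The safety population comprised every subject given ≥1 dose. Assessments throughout the study covered AEs, TEAEs (events after the first dose through study completion), serious TEAEs, physical examinations, vital signs, 12‑lead ECGs and clinical laboratory tests. Results were summarized descriptively.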

[4] = system: steroidogenic concentration (CSG = 5 × ConcMPD + ConcCortisol); assay: Steroidogenic exposure; format: in vivo, human; details: oral methylprednisolone 32 mg daily
In short: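 After oral methylprednisolone on days 1 and 4, plasma total and free methylprednisolone were measured over 24 h by LC–MS/MS, alongside serum total and plasma free cortisol. Steroidogenic concentration was CSG = 5 × methylprednisolone concentration + cortisol concentration. AUEC24SG was derived noncompartmentally from actual sampling times, in subjects belonging to both the PK and PD populations.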

[5] = every 1 mg of methylprednisolone is equivalent to 5 mg of cortisol; cited from earlier work
[6] = oral 32 mg daily, plasma, day 1, mean (SD), n = 16
[7] = oral 32 mg daily, plasma, day 4, mean (SD), n = 14
[8] = plasma, day 1, mean (SD), n = 16

RAUC0‐24 (accumulation ratio), total methylprednisolone ([1]; oral 32 mg daily, AUC0-24 on day 4 divided by AUC0-24 on day 1, mean): 0.9 | time of mean peak plasma total methylprednisolone concentration (mean profile) ([1]; oral 32 mg daily, after oral dosing): around 2 hours | AUC0‐inf, total methylprednisolone [1, 6]: n = 16 1030 (380) ng • h/mL | AUC0‐last, total methylprednisolone [1, 6]: n = 16 1020 (381) ng • h/mL | t½, total methylprednisolone [1, 6]: n = 16 2.2 (0.6) h | t½, total methylprednisolone ([1]; oral 32 mg daily, plasma, day 1, mean (SD), n = 16, listed as methylprednisolone): 2.2 h | tmax, total methylprednisolone ([1]; oral 32 mg daily, plasma, day 1, n = 16): n = 16 2.0 (2.0‐4.0) h | AUC0‐last, total methylprednisolone [1, 7]: n = 14 919 (297) ng • h/mL | t½, total methylprednisolone [1, 7]: n = 14 2.4 (0.7) h | t½, total methylprednisolone ([1]; oral 32 mg daily, plasma, day 4, mean (SD), n = 14, listed as methylprednisolone): 2.4 h | tmax, total methylprednisolone ([1]; oral 32 mg daily, plasma, day 4, n = 14): n = 14 2.0 (1.0‐4.0) h | Cmax, total methylprednisolone ([1]; oral methylprednisolone 32 mg daily, plasma, LC-MS/MS, day 4, mean (SD), n = 14): n = 14 188.0 (40.0) ng/mL | time of mean peak plasma free methylprednisolone concentration (mean profile) ([2]; after oral dosing): 2 h | Cmax, free methylprednisolone ([2]; plasma, LC-MS/MS, day 4, mean (SD), n = 15): n = 15 21.9 (5.4) ng/mL | AUC0‐inf, free methylprednisolone [2, 8]: n = 16 106 (36) ng • h/mL | AUC0‐last, free methylprednisolone [2, 8]: n = 16 104.0 (35.2) ng • h/mL | t½, free methylprednisolone [2, 8]: n = 16 1.9 (0.5) h | t½, free methylprednisolone ([2]; plasma, day 1, mean (SD), n = 16, listed as methylprednisolone): 1.9 h | tmax, free methylprednisolone ([2]; plasma, day 1, n = 16): n = 16 2.0 (1.0‐4.0) h | t½, free methylprednisolone ([2]; plasma, day 4, mean (SD), n = 13): n = 13 2.0 (0.5) h | t½, free methylprednisolone ([2]; plasma, day 4, mean (SD), n = 13, listed as methylprednisolone): 2.0 h | AUC0‐last, free methylprednisolone ([2]; plasma, day 4, mean (SD), n = 15): n = 15 89.5 (27.3) ng • h/mL | tmax, free methylprednisolone ([2]; plasma, day 4, n = 15): n = 15 2.0 (1.0‐4.0) h
SMILES: C[C@H]1C[C@@H]2[C@H]([C@@H](O)C[C@@]3(C)[C@H]2CC[C@]3(O)C(=O)CO)[C@@]2(C)C=CC(=O)C=C12 [Methylprednisolone, methylprednisolone]
Any TESAE [3]: 0 n (%) | Subjects with any TEAE [3]: 10 (62.5) n (%) | TEAE: Contusion [3]: 1 (6.3) n (%) | TEAE: Dysuria [3]: 0 n (%) | TEAE: Headache [3]: 2 (12.5) n (%) | TEAE: Heart palpitations [3]: 2 (12.5) n (%) | TEAE: Injection site reaction [3]: 0 n (%) | TEAE: Insomnia [3]: 0 n (%) | TEAE: Somnolence [3]: 0 n (%) | TESAE: Pulmonary embolism [3]: 0 n (%) | AEs ([3]; number of adverse events): 17 n | plasma total AUEC24SG ([4]; day 1, mean (SD 1770.0)): 6480.0 ng·h/mL | plasma free AUEC24SG ([4]; day 4, mean (SD 136.0)): 492.0 ng·h/mL | plasma total AUEC24SG ([4]; day 4, mean (SD 1330.0)): 5440.0 ng·h/mL | potency relative to cortisol (times more potent) [5]: 5 times

— article PMC9290342 (Clinical Pharmacology in Drug Development, 2021)
